Screens: PubChem, Sanford-Burnham Center for Chemical Genomics
XBP1 UPR activ – activators of adaptive arm of unfolded protein response (XBP1) | AID 463104 | activation, % at 20 µM | CHO-XBP1 luciferase reporter, IRE1-XBP1 UPR activation, luminescence; percent of tunicamycin response, DMSO as zero | 330,000 compounds, 0.33% hits;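 active = versus positive control, 20 µM dose yields 30% or more activation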;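 note: 100% = tunicamycin at 10 µg/mL and 0% = DMSO only wells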
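Material – CHO cell line with stable XBP1 luciferase reporter · Buffer or medium – F12 plus 10% FBS · Compound – single point, 20 µM final compound, 1% DMSO · Schedule – 16-18 h cell attachment at 37 °C, then 6 h compound exposure · Signal – Steady-Glo luminescence read · Benchmarks – high control tunicamycin 10 µg/mL final, low control DMSO vehicle only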
CHOP UPR activ – activators of apoptotic arm of unfolded protein response (CHOP); CHO-CHOP luciferase reporter, UPR activation, luminescence; percent of tunicamycin response over DMSO baseline; activation, % at 10 µM; 330,000 compounds, 0.34% hits; AID 449763;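 active = at 10 µM dose, activation of 40% or more, normalized to positive control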;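 note: 100% = tunicamycin at 10 µg/mL and 0% = DMSO alone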
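Material: CHO-CHOP cells, stable luciferase reporter of PERK-eIF2a-CHOP signalling; quantity: 500 reporter cells seeded per well; buffer or medium: F12 medium containing 10% fetal bovine serum; compound: one dose, 10 µM in 0.5% DMSO; incubation: 6 h compound treatment, 37 °C; measured by: Steady-Glo luciferase luminescence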
tim10-1 inh – tim10-1 yeast growth inhibition; S. cerevisiae tim10-1 ts strain growth, BacTiter-Glo, 24 h; inhibition, % at 20 µM; 330,000 compounds, 2.2% hits;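 active = inhibition of at least 40%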;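 note: mutant grown at 25 °C; 0% = DMSO wells with yeast and 100% = wells holding no yeast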
TIM10 inh – growth inhibitors of TIM10 yeast strain; inhibition, % at 10 µM; 330,000 compounds, 1.4% hits; S. cerevisiae TIM10 strain growth, BacTiter-Glo luminescence, 24 h;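 active = inhibition of 40% or more at the single tested concentration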;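 note: wild-type TIM10 isogenic control strain grown at permissive 25 °C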
tim23-1 inh – inhibits growth of tim23-1 mutant yeast | AID 463212 | S. cerevisiae tim23-1 growth, BacTiter-Glo luminescence, 24 h | inhibition, % at 20 µM | 330,000 compounds, 1.3% hits;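 active = growth inhibition of the mutant yeast at or above 50%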;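 note: temperature-sensitive mutant grown at 25 °C; plate controls were DMSO-treated mutant yeast for no effect and medium wells lacking yeast for full effect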
UPR CHOP confirm – confirmation of apoptotic unfolded protein response (CHOP) activators | shares compounds with CHOP UPR activ | CHO-CHOP cells, CHOP-luciferase reporter luminescence; percent of tunicamycin response, DMSO as zero | activation, % at 10 µM | 1,000 compounds, 64% hits | AID 463112; in the data active = activation above about 33%;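 note: 0% = DMSO wells and 100% = tunicamycin 10 µg/mL wells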
* marks the source's active call; other numbers are inactive results; · = not tested or not shown. In the library only some 3.9% were active in any assay of this set; here they are far more common.

SMILES	XBP1 UPR activ	CHOP UPR activ	tim10-1 inh	TIM10 inh	tim23-1 inh	UPR CHOP confirm
Cc1ccc(S(=O)(=O)NC2OC(=O)C(Cl)=C2Cl)cc1 (configuration not stated)	-5.2	63.0*	8.4	0.9	16.8	14.9
CC1=CN2C(=N)/C(=C/c3cn(CCCOc4ccccc4C)c4ccccc34)C(=O)N=C2S1	28.9	44.3*	8.9	-8.2	2.4	28.7
CCN(CC)c1ccc(/C=C2\C(=O)N(c3nnc(C)c(=O)[nH]3)N=C2C)cc1	-0.5	221.4*	12.6	14.7	24.6	832.2*
COc1ccccc1N1CCN(C(=O)c2cc(-c3ccc(F)cc3)on2)CC1	-0.5	1.2	30.3	27.5	49.3	·
Cc1cc(C)n(S(=O)(=O)c2ccc(Cl)c(Cl)c2Cl)n1	2.6	2.4	32.1	24.2	18.9	·
O=C(N/N=C/c1ccc(OC(=O)c2ccco2)cc1)c1ccc[n+]([O-])c1	1.9	-1.6	3.0	16.3	5.2	·
FC(F)(F)C1=Nc2cccc3cccc(c23)N1	-0.5	62.2*	5.6	15.6	18.6	26.7
O=C(CCl)Nc1cccc(S(=O)(=O)NC2=NCCCCC2)c1	19.6	166.8*	13.7	6.7	18.3	81.3*
Cc1ccc(NC(=O)CN2C(=O)NC(C)(C3CC3)C2=O)c(C)c1 (configuration not stated)	-2.1	70.0*	-10.6	1.9	-1.6	-1.4
Cc1oc2c(O)c(O)ccc2c(=O)c1-c1cnn(-c2ccccc2)c1	5.8	114.0*	26.9	17.2	0.7	13.7
Oc1ccc(-c2cn3ccccc3n2)cc1O	-1.5	154.7*	-14.5	7.8	-3.4	33.5*
CCCCCCCCOc1ccc(C2OC34CCCCC3C(C#N)(C#N)C2(C#N)C(=N)O4)cc1 (configuration not stated)	-1.9	45.0*	5.3	-4.1	15.6	28.6
CNC(=S)N/N=C(\C)c1ccc2c(c1)OCCO2	-1.3	0.3	16.0	19.4	9.7	·
Cc1ccc(S(=O)(=O)N2C/C=C\CN(S(=O)(=O)c3ccccc3Br)CC2)cc1	0.5	-0.6	25.2	8.7	49.0	·
COc1ccc(C2CC(c3ccc(C)cc3)=NN2C(=O)CCC(=O)O)cc1OC (configuration not stated)	-2.6	0.5	-2.8	-4.3	1.1	·
O=C(CCc1ccc(S(=O)(=O)N2CCOCC2)cc1)Nc1ccc(F)c(F)c1F	-1.8	0.0	6.1	-3.5	7.3	·
CS(=O)(=O)c1ccc(S(=O)CC(=O)Oc2ccc(Cl)cc2)c([N+](=O)[O-])c1 (configuration not stated)	-8.8	51.5*	29.8	19.3	28.6	24.2
O=C(/C=C/c1ccc(O)c(O)c1)OCCc1ccccc1	5.7	52.4*	16.4	4.5	44.9	145.4*
C=CCNC(=S)N/N=C/c1ccc(N(CC)Cc2ccccc2)cc1	6.6	-1.9	26.3	33.7	40.7	·
Cc1ccn2cc(-c3ccc(O)c(O)c3)nc2c1	-4.1	120.0*	-7.4	6.8	20.2	56.6*
COc1cccc2sc(Nc3nnc(-c4cccs4)o3)nc12	5.0	55.3*	9.6	10.5	7.0	59.7*
CC1CCCC(C)N1CC(O)COc1c(F)cc(Br)cc1F (configuration not stated)	-2.7	-1.6	24.9	-7.4	7.2	·
CCc1ccc2nc(N(CCCN(C)C)C(=O)c3ccc(S(=O)(=O)N(C)C4CCCCC4)cc3)sc2c1	130.6*	112.8*	24.4	36.0	21.4	65.3*
O=C(Nc1nc2ccc(F)cc2s1)c1ccccn1	-7.7	79.9*	34.8	-6.7	41.5	73.2*
COc1ccc(/C=C/C(=O)Oc2ccc(C)cc2)cc1	28.7	42.7*	24.6	15.7	24.7	39.6*
O=S(=O)(c1ccc(Cl)cc1)c1snnc1-c1ccccc1	12.2	63.9*	12.8	-6.5	30.8	55.5*
O=C(CCl)Nc1ccc(S(=O)(=O)NC2=NCCCCC2)cc1	7.7	6.2	-1.8	-11.8	7.1	·
